A selection: hits, their analogues and other compounds. The true share with any hit is near 2%.
NR2E3 ag-1: NR2E3 (human) agonism; AID 2300; GST-NR2E3/biotin-RetCOR TR-FRET, 1536-well; actives 0.12% (n = 320,000); Q9Y5X4; inhibition of corepressor binding, % at 4.78 µM;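 active = percent inhibition above the cutoff of mean plus 3 SD of all tested compounds, set per screening campaign, cut at about 20% in these data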;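 note: 0% = DMSO wells and 100% = biotin wells as full block of FRET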
Target sequence (Q9Y5X4 whole entry, looked up): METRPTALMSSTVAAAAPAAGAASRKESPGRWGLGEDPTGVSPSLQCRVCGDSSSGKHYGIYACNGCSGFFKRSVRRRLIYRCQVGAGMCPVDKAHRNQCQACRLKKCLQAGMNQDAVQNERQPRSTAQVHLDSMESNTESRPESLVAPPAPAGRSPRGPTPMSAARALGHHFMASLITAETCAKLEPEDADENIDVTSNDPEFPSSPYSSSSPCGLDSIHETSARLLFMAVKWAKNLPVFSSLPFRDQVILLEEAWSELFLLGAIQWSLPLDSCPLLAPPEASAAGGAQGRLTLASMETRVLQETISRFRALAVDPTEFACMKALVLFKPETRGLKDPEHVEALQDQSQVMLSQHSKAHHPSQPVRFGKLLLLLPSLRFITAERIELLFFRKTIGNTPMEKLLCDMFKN
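Material: NR2E3–RetCOR corepressor complex | Quantity: 1.35 nM GST-tagged NR2E3 final | Schedule: 5 h at 4 °C | Replication: Singlicate compound wells | Reagent: RetCOR corepressor, biotinylated, 7 nM | Controls: Biotin wells as high control, 0.6% DMSO wells as low control | Signal: TR-FRET, Eu(K)-anti-GST donor, streptavidin-D2 acceptor, ex 340, em 617/671 nm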
T cell HTS: T cell immune modulators affecting CD8 T cell-vesicle binding | actives 0.068% (n = 330,000) | response (vesicle binding), % at 7 µM | 2C CD8+ T cell-vesicle binding, flow cytometry; stronger effect = lower value | AID 2052;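 active = response, share of CD8 T cells binding vesicles, and their 90th percentile fluorescence all below set limits, cut at about 80% in these data, passing the limit was not always enough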;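 note: values below 100% mean blocked vesicle binding to the CD8+ T cells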
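Material: 2C TCR transgenic mouse naive CD8+ T cells, MACS-purified. Also added: QL9-charged Drosophila Ld/ICAM-1/B7-1 vesicles. Timing: binding 1.5 h at 37 °C. Measured by: high-throughput flow cytometry with anti-B7-1 and anti-CD8 staining. Read-out: percent CD8+ FL2 mean versus row control. Controls: Unloaded micro-vesicles (low), QL9 vesicles with 0.7% DMSO (high).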
GAA850 FXN act: increases GAA850 frataxin promoter reporter activity; HEK293 lucGAA850 FXN promoter luciferase reporter, 24 h; percent of 10 µM SAHA response; activation, % at 6 µM; actives 0.56% (n = 360,000); AID 540364;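 active = activation above the average of all compounds screened plus 3 SD, cutoff fixed separately per campaign, cut at about 7.5% in these data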;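 note: 0% = DMSO wells and 100% = 10 µM SAHA wells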
NR2E3 ag-2: activates human NR2E3 receptor | Q9Y5X4 | CHO-S Gal4-NCOR/VP16-NR2E3 two-hybrid, luciferase | inhibition of corepressor binding, % at 3.98 µM | actives 0.35% (n = 360,000) | AID 602229;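 active = inhibition above the mean of all tested compounds plus 3 SD, cut at about 70% in these data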;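 note: 0% = DMSO with NR2E3 transfected cells and 100% = cells lacking NR2E3 construct; higher means lower luciferase signal from less NR2E3 corepressor binding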
Myeloid diff 2: compounds promoting myeloid differentiation; AID 624256; calls only at 10 µM; ER-HoxA9 myeloid progenitors, lysozyme-GFP differentiation, flow cytometry; actives 1% (n = 360,000);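 active = normalized GFP-positive differentiation at or above the plate's own cutoff, the solvent-only control mean plus 3 SD; inconclusive = no clear call, values can overlap the other calls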;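 note: cells exposed to compound for four days before flow analysis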
Myeloid diff CP1: compounds promoting myeloid differentiation | shares compounds with Myeloid diff 2 | ER-HoxA9 myeloid progenitors, GFP/Mac1 double-positive flow | calls only | actives 2% (n = 2,300);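 active = share of green or green-and-red cells above 9 and 9% in run 1 or 4 and 3% in run 2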
GFP autofluor: flagged as fluorescent in myeloid differentiation counter-screen; shares compounds with Myeloid diff 2; ER-HoxA9 myeloid progenitors, no estrogen, GFP autofluorescence flow cytometry; vehicle wells 0%, positive control 100%; fluorescence response, % (no concentration beside the values); actives 7.4% (n = 2,300); AID 651707;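 active = over 5% cells positive for green fluorescent reporter, or over 2% positive for both it and APC stain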;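 note: range taken on the double positive population between DMSO and positive control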
* = called active by the depositor; i = inactive; ? = inconclusive; / = not tested or not shown; + = active, no number.

SMILES	NR2E3 ag-1	T cell HTS	GAA850 FXN act	NR2E3 ag-2	Myeloid diff 2	Myeloid diff CP1	GFP autofluor
Cc1onc(-c2c(Cl)cccc2Cl)c1NC(=O)NNc1ccccc1	4	i	0	-25	+	i	0
O=C(c1ccc2[nH]ccc2c1)N1CCCC(Nc2ccccc2)C1 (configuration not stated)	4	302	2	-26	i	/	/
Cc1cc(=O)[nH]c(SCc2ccc(Cl)cc2Cl)n1	-2	331	1	21	i	/	/
O=C(COc1ccccc1)Nc1nc2cc3c(cc2s1)OCCO3	-12	220	4	-85	i	i	1
Cc1cc(Cl)ccc1NC(=S)N1CCN(Cc2ccc3c(c2)OCO3)CC1	1	276	-1	-11	+	i	0
CC(Oc1ccc(-c2ccccc2)c(F)c1)c1ccn(S(=O)(=O)c2ccc(F)cc2)n1 (configuration not stated)	4	458	-1	-9	i	i	1
CN(C)S(=O)(=O)Oc1cccc(C(=O)Nc2ccccc2Cl)c1	2	232	3	-62	i	/	/
O=C(OCC(=O)N(CCc1ccccc1)Cc1ccccc1)c1cccc(S(=O)(=O)N2CCOCC2)c1	/	/	-2	-1	i	/	/
COCCNC(=O)c1cccc2c(-c3cnn(C)c3)coc12	/	/	2	24	i	/	/
O=C(Nc1ccccc1F)c1ccc([N+](=O)[O-])s1	5	526	2	-8	+	i	0
COc1ccccc1-c1nn(-c2ccccc2)cc1C(=O)N1CCN(C(=O)c2ccco2)CC1	12	i	3	0	i	i	0
O=C(CCn1cccn1)N1CCCC(N2CCN(c3cccc(Cl)c3)CC2)C1 (configuration not stated)	/	413	0	-19	i	/	/
O=C(O)CSc1cc(C(=O)c2cc(F)ccc2O)cn2c(=O)c3c(-c4ccccc4)csc3nc12	1	96	0	-21	i	/	/
Cc1cc(S(=O)(=O)NC[C@H]2O[C@@H](n3cnc4c(N)ncnc43)[C@H](O)[C@@H]2O)c(C)s1	/	0	1	4	i	/	/
COc1ccc2cc(C3CC=C(CO)CN3S(=O)(=O)c3ccccc3[N+](=O)[O-])n(C(=O)OC(C)(C)C)c2c1 (configuration not stated)	/	/	/	/	i	/	/
Cc1ccc(-c2cc(C(=O)OCC(=O)N(C)c3c(N)n(Cc4ccccc4)c(=O)[nH]c3=O)c3ccccc3n2)o1	1	140	1	14	i	/	/
O=C(c1cc(COc2c(F)cccc2F)on1)N1CCC(c2ccccc2Cl)C1 (configuration not stated)	4	894	3	-39	i	/	/
O=C(N/N=C/c1ccc([N+](=O)[O-])o1)c1ccc2c(c1)OCO2	/	299	-4	-50	i	i	0
Cn1c(=N)n(CC(=O)C(C)(C)C)c2ccccc21	0	353	2	-39	i	i	1
Cn1cc(Br)cc2nc(C(F)(F)F)nc1-2	4	228	-1	-19	+	i	0
CCO[C@@H]1OC(C(=O)NCc2ccccc2)=C[C@H](c2csc3ccccc23)[C@H]1CCCO	0	915	-1	27	i	i	0
CCOc1ccccc1C(=O)N1CCN(c2cccc(Cl)c2)CC1	2	264	-3	30	i	i	4
O=C(Cc1cc(=O)[nH][nH]1)N/N=C/C(Cl)=C/c1ccccc1	0	544	-1	-2	i	i	0
CC1CCN(c2nc(CN3CCCCC3)nc3scc(-c4ccccc4)c23)CC1	-2	172	5	-18	i	i	0
COc1ccccc1CCn1cnc(-c2ccc(OC)c(OC)c2)c1C(C)C	/	/	/	31	i	i	0
SMILES	NR2E3 ag-1	T cell HTS	GAA850 FXN act	NR2E3 ag-2	Myeloid diff 2	Myeloid diff CP1	GFP autofluor
COCC(=O)N1CCCC(C(=O)c2ccc(-c3ccccc3)c(F)c2)C1 (configuration not stated)	4	440	1	-12	i	/	/
COc1cccc(CNS(=O)(=O)c2ccccc2Br)c1OC	/	/	-1	1	i	i	1
COc1ccccc1NS(=O)(=O)c1ccccc1C#N	5	325	-1	16	i	i	0
COc1ccc(NC(=O)Nc2nnc(C(C)(C)C)s2)cc1	0	419	2	-63	?	/	/
Cc1cc(=O)n(CNC(=O)c2ccccc2)c(=S)[nH]1	0	352	1	3	i	i	3
Cc1csc(=O)n1CC(=O)OCC(=O)NNC(=O)c1ccc([N+](=O)[O-])cc1	6	451	2	-1	+	i	0
CSc1ncccc1C(=O)Nc1cccc(S(=O)(=O)N2CCCCC2)c1	-3	208	1	3	i	/	/
O=S(=O)(c1ccccc1)N1CN(c2ccc(F)cc2F)c2nc3ccccc3nc21	/	343	2	-42	i	/	/
Cc1cc(C)c(S(=O)(=O)NCCSCc2ccco2)c(C)c1	0	320	3	-29	i	/	/
Cc1cccc(NC(=O)c2ccc(NS(=O)(=O)c3cccc4cccnc34)cc2)c1	/	/	0	15	i	i	0
N#CC1=C(SCC(=O)c2cc3ccccc3oc2=O)NC(=O)C(C#N)C12CCCC2 (configuration not stated)	1	521	1	-12	i	i	0
Cc1ccc(S(=O)(=O)CCSc2n[nH]c(=O)n2-c2ccccc2)cc1	1	i	0	11	i	i	0
O=C(NCc1ccccc1)C(c1ccccc1)n1c(C2CC2)nc2ccccc21 (configuration not stated)	/	/	/	/	i	/	/
Cc1cc(/C=C2\Cc3ccccc3C2=O)c(C)n1-c1ccccc1	-1	173	-11	-46	+	i	11*
N#Cc1c(C(F)(F)F)cc(-c2ccccc2)nc1SCC(=O)Nc1sc2c(c1C#N)CCC2	1	325	0	-17	i	i	0
COC(=O)[C@@]1(C(C)C)N=C(c2cc(OC)c(OC)c(OC)c2)[C@]2(O1)C(=O)N(C)c1ccccc12	/	/	/	-14	i	/	/
Clc1ccc(-c2csc3ncnc(Cl)c23)cc1	2	122	-1	-4	i	/	/
CCn1c(=NC(=O)CS(=O)(=O)c2ccc(C)cc2)sc2cccc(OC)c21	0	127	-1	28	i	i	0
